# Experimental data: ChEMBL document CHEMBL1150584, “Antifungal stilbenoids from Stemona collinsae” (J Nat Prod, 2002)
# The source made the active and inactive calls. No cut-off for these calls is given here.
# What was measured:
# [1] = test system: Fusarium avenaceum; test: Inhibition of germ tube formation in Fusarium avenaceum VIAM MA1512 at 1.6 to 200 ug/ml after 16 hrs by microdilution technique; type: functional
# Method in brief: (§1)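 Stock (2 mg in 250 µL acetone plus 4.75 mL 4% malt extract, emulsified with 0.2% Tween 80) serially 2-fold microdiluted in 4% malt extract broth. Conidia were added at 10⁴ CFU/mL, then incubated 16 h at room temperature and stopped with lactophenol blue. Mycelial size was taken as pixel counts from images of 10 germinated conidia per well. Probit-log estimates covered 200–0.1 µg/mL. Controls were vehicle stock and benomyl.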
# [2] = test system: Fusarium avenaceum; test: Inhibition of germ tube formation in Fusarium avenaceum VIAM MA1512 after 16 hrs by microdilution technique; type: functional, organism-based; method in brief: as §1
# [3] = test system: Cladosporium herbarum; test: Inhibition of germ tube formation in Cladosporium herbarum VIAM MA1511 after 16 hrs by microdilution technique; type: functional, organism-based; method in brief: as §1
# [4] = test system: Botrytis cinerea; test: Inhibition of germ tube formation in Botrytis cinerea VIAM MA2725 after 16 hrs by microdilution technique; type: functional, organism-based; method in brief: as §1
# [5] = test system: Botrytis cinerea; test: Inhibition of germ tube formation in Botrytis cinerea VIAM MA2725 at 1.6 to 200 ug/ml after 16 hrs by microdilution technique; type: functional; method in brief: as §1
# [6] = test system: Alternaria citri; test: Inhibition of germ tube formation in Alternaria citri VIAM MA1627 after 16 hrs by microdilution technique; type: functional, organism-based; method in brief: as §1
# [7] = test system: Cladosporium herbarum; test: Growth inhibition of Cladosporium herbarum VIAM MA1511 at 10 ug by bioautography test; type: functional, organism-based
# [8] = test system: Pyricularia grisea; test: Inhibition of germ tube formation in Pyricularia grisea VIAM MA1628 after 16 hrs by microdilution technique; type: functional, organism-based
# Method in brief: (§2)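 Germ tube inhibition by 2-fold serial microdilution in 4% malt extract broth. Compound stock of 2 mg in 250 µL acetone plus 4.75 mL malt extract with 0.2% Tween 80; negative control was stock without compound. Spores added at 10⁴ CFU/mL, incubated 16 h at room temperature, stopped with lactophenol blue. Mycelial size taken as pixel counts from images of 10 germinated conidia per well. Probit-log estimates over 200–0.1 µg/mL; MIC = lowest concentration with no germination.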
# [9] = test system: Cladosporium herbarum; test: Inhibition of germ tube formation in Cladosporium herbarum VIAM MA1511 at 0.4 to 200 ug/ml after 16 hrs by microdilution technique; type: functional; method in brief: as §2
# [10] = test system: Botrytis cinerea; test: Inhibition of germ tube formation in Botrytis cinerea VIAM MA2725 at 0.4 to 200 ug/ml after 16 hrs by microdilution technique; type: functional; method in brief: as §2
Compound,inhibition (INH) [1],MIC [2],EC50 [3],EC90 [3],MIC [3],MIC [4],inhibition (INH) [5],EC50 [6],EC90 [6],MIC [6],EC50 [2],EC90 [2],EC50 [4],EC90 [4],Activity [7],EC90 [8],MIC [8],inhibition (INH) [9],inhibition (INH) [10],EC50 [8]
COc1cc(-c2cc3c(O)c(C)ccc3o2)c(C)c(O)c1C [STEMOFURAN G],30%,> 200 µg/mL,> 200 µg/mL,> 200 µg/mL,> 200 µg/mL,> 200 µg/mL,30%,14 µg/mL,> 200 µg/mL,> 200 µg/mL,–,–,–,–,–,–,–,–,–,–
COc1cc(-c2cc3c(O)cccc3o2)c(C)c(O)c1C [STEMOFURAN E],–,> 200 µg/mL,0.8 µg/mL,> 200 µg/mL,> 200 µg/mL,> 200 µg/mL,–,5 µg/mL,> 200 µg/mL,> 200 µg/mL,18 µg/mL,> 200 µg/mL,26 µg/mL,> 200 µg/mL,Active,–,–,–,–,–
Cc1c(O)cc(CCc2ccccc2O)cc1O,–,–,–,–,–,–,–,–,–,–,–,–,–,–,Active,–,–,–,–,–
CCCCNC(=O)n1c(NC(=O)OC)nc2ccccc21 [BENOMYL],–,100 µg/mL,–,–,> 200 µg/mL,> 200 µg/mL,–,> 200 µg/mL,> 200 µg/mL,> 200 µg/mL,0.02 µg/mL,> 200 µg/mL,–,–,–,84 µg/mL,200 µg/mL,85%,85%,–
Oc1cc(O)cc(-c2cc3ccccc3o2)c1,–,–,–,–,–,–,–,–,–,–,–,–,–,–,Active,–,–,–,–,–
COc1cc(-c2cc3c(O)cccc3o2)c(C)c(OC)c1C [STEMOFURAN J],–,> 200 µg/mL,34 µg/mL,> 200 µg/mL,> 200 µg/mL,> 200 µg/mL,–,50 µg/mL,> 200 µg/mL,> 200 µg/mL,32 µg/mL,> 200 µg/mL,50 µg/mL,> 200 µg/mL,–,8.5 µg/mL,25 µg/mL,–,–,0.9 µg/mL
COc1cc(O)c(C)c(-c2cc3c(O)cccc3o2)c1,–,–,–,–,–,–,–,–,–,–,–,–,–,–,Active,–,–,–,–,–
COc1cc(O)c(C)c(CCc2cccc(O)c2OC)c1,–,–,–,–,–,–,–,–,–,–,–,–,–,–,Active,–,–,–,–,–
Cc1c(O)cc(/C=C/c2ccccc2)cc1O,–,–,–,–,–,–,–,–,–,–,–,–,–,–,Active,–,–,–,–,–
Cc1c(O)cc(CCc2ccccc2)cc1O [STILBOSTEMIN B],–,> 200 µg/mL,15 µg/mL,> 200 µg/mL,> 200 µg/mL,> 200 µg/mL,–,5 µg/mL,> 200 µg/mL,200 µg/mL,16 µg/mL,> 200 µg/mL,10 µg/mL,> 200 µg/mL,Active,371 µg/mL,100 µg/mL,–,–,3 µg/mL
COc1c(C)c(O)c(C)c(-c2cc3c(O)cccc3o2)c1C [STEMOFURAN F],30%,> 200 µg/mL,79 µg/mL,> 200 µg/mL,> 200 µg/mL,> 200 µg/mL,30%,10 µg/mL,> 200 µg/mL,> 200 µg/mL,–,–,–,–,Active,–,–,–,–,–
COc1ccccc1CCc1cc(O)cc(O)c1 [STILBOSTEMIN A],–,> 200 µg/mL,> 200 µg/mL,> 200 µg/mL,> 200 µg/mL,> 200 µg/mL,30%,70 µg/mL,> 200 µg/mL,> 200 µg/mL,> 200 µg/mL,> 200 µg/mL,–,–,Active,> 200 µg/mL,> 200 µg/mL,–,–,46 µg/mL
Cc1c(O)cc(-c2cc3ccccc3o2)cc1O [STEMOFURAN C],–,> 200 µg/mL,8 µg/mL,> 200 µg/mL,> 200 µg/mL,> 200 µg/mL,–,7 µg/mL,528 µg/mL,> 200 µg/mL,21 µg/mL,> 200 µg/mL,29 µg/mL,> 200 µg/mL,Active,30 µg/mL,50 µg/mL,–,–,3.2 µg/mL
COc1cc(O)cc(-c2cc3c(O)cccc3o2)c1 [STEMOFURAN B],–,> 200 µg/mL,183 µg/mL,> 200 µg/mL,> 200 µg/mL,> 200 µg/mL,–,5 µg/mL,128 µg/mL,200 µg/mL,10 µg/mL,> 200 µg/mL,8 µg/mL,> 200 µg/mL,Active,52 µg/mL,50 µg/mL,–,–,1.4 µg/mL
COc1cc(O)cc(CCc2cccc(O)c2OC)c1,–,–,–,–,–,–,–,–,–,–,–,–,–,–,Active,–,–,–,–,–
COc1ccccc1CCc1cc(O)c(C)c(O)c1 [STILBOSTEMIN D],–,> 200 µg/mL,17 µg/mL,> 200 µg/mL,> 200 µg/mL,> 200 µg/mL,–,19 µg/mL,> 200 µg/mL,> 200 µg/mL,57 µg/mL,> 200 µg/mL,11 µg/mL,> 200 µg/mL,Active,152 µg/mL,100 µg/mL,–,–,3 µg/mL
Oc1cc(O)cc(/C=C/c2ccccc2)c1,–,–,–,–,–,–,–,–,–,–,–,–,–,–,Active,–,–,–,–,–
